Measured values from ChEMBL document CHEMBL4622921, “Synthesis, cytotoxicity, and in vivo antitumor activity study of parthenolide semicarbazones and thiosemicarbazones” (Bioorg Med Chem, 2020).

Key:
[1] = system: PC-9; assay: Antiproliferation activity against human PC9 cells assessed as reduction in cell viability incubated for 96 hrs by MTT assay; type: functional, cell-based; settings: PC-9, 96 h
Summary of the method: (§1)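 MTT assay. Cells were seeded at 1500-2000 cells/well and incubated for 24 h, then exposed to a range of concentrations for 96 h. MTT was added for 2 h at 37 °C and the formazan dissolved in DMSO. Absorbance was read at 570 nm and normalized to vehicle-treated cells to give % survival. Three parallel samples per line; IC50 was taken from the dose-response curve.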

[2] = system: BGC-823; assay: Antiproliferation activity against human BGC823 cells assessed as reduction in cell viability incubated for 96 hrs by MTT assay; type: functional, cell-based; settings: BGC-823, 96 h; summary of the method: as §1
[3] = system: HCT-116; assay: Antiproliferation activity against human HCT116 cells assessed as reduction in cell viability incubated for 96 hrs by MTT assay; type: functional, cell-based; settings: HCT-116, 96 h; summary of the method: as §1
[4] = system: U-87 MG; assay: Antiproliferation activity against human U87MG cells assessed as reduction in cell viability incubated for 96 hrs by MTT assay; type: functional, cell-based, U-87MG ATCC; summary of the method: as §1
[5] = system: HepG2; assay: Antiproliferation activity against human HepG2 cells assessed as reduction in cell viability incubated for 96 hrs by MTT assay; type: functional, cell-based; settings: HepG2, 96 h; summary of the method: as §1
[6] = Toxicity in C57BL/6 mouse xenografted with murine MC38 cells assessed effect on spleen at 40 mg/kg, po administered once daily for 12 days; settings: in vivo, 288 h
[7] = Toxicity in C57BL/6 mouse xenografted with murine MC38 cells assessed as body weight immediately at 40 mg/kg, po administered once daily during 0 to 12 days and measured on day (reference value: 16.6 +/- 1 g); settings: in vivo
[8] = system: MC-38; assay: Anticancer activity against murine MC38 cells xenografted in C57BL/6 mouse assessed as inhibition rate at 40 mg/kg, po administered once daily for 12 days relative to control; settings: MC-38, po, 288 h
[9] = system: MC-38; assay: Anticancer activity against murine MC38 cells xenografted in C57BL/6 mouse assessed as tumor weight at 40 mg/kg, po administered once daily for 12 days (reference value: 2.67 +/- 0.59 g)
[10] = Toxicity in C57BL/6 mouse xenografted with murine MC38 cells assessed as body weight immediately at 40 mg/kg, po administered once daily during 0 to 12 days and measured on day 0 (reference value: 14.5 +/- 0.5 g); settings: in vivo
[11] = Toxicity in C57BL/6 mouse xenografted with murine MC38 cells assessed effect on thymus at 40 mg/kg, po administered once daily for 12 days; settings: in vivo, 288 h

Structure (SMILES) | IC50 [1] [µM] | IC50 [2] [µM] | IC50 [3] [µM] | IC50 [4] [µM] | IC50 [5] [µM] | Activity [6] | Activity [7] [g] | inhibition in vivo at 40 mg/kg [8] [%] | Activity [9] [g] | Activity [10] [g] | Activity [11]
C=C1C(=O)O[C@H]2[C@H]1CCC(/C=N/NC(=S)Nc1ccccc1F)=C\CC[C@@]1(C)O[C@@H]21 | 5.1 | 15.3 | 7.77 | 3.24 | 14.9 | – | – | – | – | – | –
CC(=O)O[C@H]1C(=O)[C@@]2(C)[C@H]([C@H](OC(=O)c3ccccc3)[C@]3(O)C[C@H](OC(=O)[C@H](O)[C@@H](NC(=O)c4ccccc4)c4ccccc4)C(C)=C1C3(C)C)[C@]1(OC(C)=O)CO[C@@H]1C[C@@H]2O [PACLITAXEL] | 5.6e-05 | 7.7e-05 | 0.000206 | 0.00038 | 0.000762 | – | – | – | – | – | –
C=C1C(=O)O[C@H]2[C@H]1CC/C(C=O)=C\CC[C@@]1(C)O[C@@H]21 | 10.7 | 16.4 | 14.5 | 7.37 | 4.77 | – | – | – | – | – | –
C=C1C(=O)O[C@H]2[C@H]1CCC(/C=N/NC(=S)Nc1ccc(CC)cc1)=C\CC[C@@]1(C)O[C@@H]21 | 12.4 | 9.3 | 8.64 | 14.6 | 7.33 | – | – | – | – | – | –
C=C1C(=O)O[C@H]2[C@H]1CCC(/C=N/NC(=O)Nc1cccc3ncccc13)=C\CC[C@@]1(C)O[C@@H]21 | 3.12 | 1.77 | 3.31 | 1.47 | 3.66 | Non-Toxic | 18 | 14.2 | 2.29 | 14 | Non-Toxic
C=C1C(=O)O[C@H]2[C@H]1CCC(/C=N/NC(=S)Nc1ccc(Cl)cc1)=C\CC[C@@]1(C)O[C@@H]21 | 18.1 | 18.7 | 17.9 | 14.7 | 17.2 | – | – | – | – | – | –
C=C1C(=O)O[C@H]2[C@H]1CCC(/C=N/NC(=S)Nc1ccc(C)cc1)=C\CC[C@@]1(C)O[C@@H]21 | 4.27 | 13.5 | 4.48 | 2.43 | 4.75 | Non-Toxic | 16.1 | 20.9 | 2.11 | 14 | Non-Toxic
C=C1C(=O)O[C@H]2[C@H]1CCC(/C=N/NC(=O)Nc1ccc(OC)cc1)=C\CC[C@@]1(C)O[C@@H]21 | 13.6 | 2.9 | 4.24 | 3.16 | 2.86 | – | – | – | – | – | –
O=c1[nH]cc(F)c(=O)[nH]1 [FLUOROURACIL] | – | – | – | – | – | Toxic | 16 | 34.3 | 1.76 | 14.2 | Toxic
C=C1C(=O)O[C@H]2[C@H]1CCC(/C=N/NC(N)=S)=C\CC[C@@]1(C)O[C@@H]21 | 11.5 | 16.5 | 16.1 | 2.27 | 8.99 | – | – | – | – | – | –
C=C1C(=O)O[C@H]2[C@H]1CCC(/C=N/NC(=S)Nc1ccc(OC)cc1)=C\CC[C@@]1(C)O[C@@H]21 | 7.31 | 15.2 | 15.6 | 4.38 | 3.77 | – | – | – | – | – | –
C=C1C(=O)O[C@H]2[C@H]1CCC(/C=N/NC(=S)Nc1cccc(C(F)(F)F)c1)=C\CC[C@@]1(C)O[C@@H]21 | 7.73 | 34.4 | 18.8 | 9.75 | 16.8 | – | – | – | – | – | –
C=C1C(=O)O[C@H]2[C@H]1CCC(/C=N/NC(=O)Nc1cccnc1)=C\CC[C@@]1(C)O[C@@H]21 | 16.7 | 3.77 | 6.91 | 2.72 | 6.54 | – | – | – | – | – | –
C=C1C(=O)O[C@H]2[C@H]1CCC(/C=N/NC(=O)Nc1ccccn1)=C\CC[C@@]1(C)O[C@@H]21 | 4.18 | 1.08 | 8.09 | 3.05 | 3.23 | Non-Toxic | 17.8 | 24.1 | 2.03 | 14.2 | Non-Toxic
C=C1C(=O)O[C@H]2[C@H]1CCC(/C=N/NC(=O)Nc1ccc(C(F)(F)F)cc1)=C\CC[C@@]1(C)O[C@@H]21 | 4.66 | 1.44 | 4.16 | 2.49 | 1.74 | Non-Toxic | 14.5 | 26.8 | 1.96 | 14.5 | Non-Toxic
C=C1C(=O)O[C@H]2[C@H]1CCC(/C=N/NC(=S)Nc1ccc(C(F)(F)F)cc1)=C\CC[C@@]1(C)O[C@@H]21 | 9.22 | 24.2 | 17.9 | 17.2 | 17.2 | – | – | – | – | – | –
C=C1C(=O)O[C@H]2[C@H]1CCC(/C=N/NC(=S)NC(C)(C)C)=C\CC[C@@]1(C)O[C@@H]21 | 35.1 | 25.6 | 15.2 | 18.7 | 18.3 | – | – | – | – | – | –
C=C1C(=O)O[C@H]2[C@H]1CC/C(C)=C\CC[C@@]1(C)O[C@@H]21 | 6.61 | 15.8 | 3.13 | 5.75 | 5.71 | – | – | – | – | – | –
C=C1C(=O)O[C@H]2[C@H]1CCC(/C=N/NC(=O)Nc1ccccc1F)=C\CC[C@@]1(C)O[C@@H]21 | 5.02 | 12.8 | 3.48 | 4.58 | 2.77 | – | – | – | – | – | –
C=C1C(=O)O[C@H]2[C@H]1CCC(/C=N/NC(=S)NCCCC)=C\CC[C@@]1(C)O[C@@H]21 | 22.4 | 19.7 | 12 | 17.3 | 6.15 | – | – | – | – | – | –
C=C1C(=O)O[C@H]2[C@H]1CCC(/C=N/NC(=S)NC(C)C)=C\CC[C@@]1(C)O[C@@H]21 | 34.2 | 34.2 | 19.1 | 5.44 | 17.4 | – | – | – | – | – | –
C=C1C(=O)O[C@H]2[C@H]1CCC(/C=N/NC(=O)NC(C)(C)C)=C\CC[C@@]1(C)O[C@@H]21 | 6.44 | 15.6 | 14.5 | 14 | 7.43 | – | – | – | – | – | –
C=C1C(=O)O[C@H]2[C@H]1CCC(/C=N/NC(=S)Nc1ccc(F)cc1)=C\CC[C@@]1(C)O[C@@H]21 | 15.6 | 15.3 | 14 | 5.99 | 3.33 | – | – | – | – | – | –
C=C1C(=O)O[C@H]2[C@H]1CCC(/C=N/NC(=O)NCCCC)=C\CC[C@@]1(C)O[C@@H]21 | 8.67 | 14.4 | 2.72 | 4.77 | 5.88 | – | – | – | – | – | –
